ChEMBL document CHEMBL1944616, “Benzoxaborole antimalarial agents. Part 2: Discovery of fluoro-substituted 7-(2-carboxyethyl)-1,3-dihydro-1-hydroxy-2,1-benzoxaboroles” (Bioorg Med Chem Lett, 2012)

Tests used:
Plasmodium falciparum = test: Antimalarial activity against ring stage Plasmodium falciparum 3D7 infected in human erythrocytes after 48 hrs by flow cytometry; type: functional, organism-based; details: 3D7, 48 h
[1] = Growth inhibition of human Jurkat cells at 25 uM after 72 hrs by MTT assay; type: cell-based; details: read-out: GI
In short: (§1)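 Cytotoxicity counter-screen on human Jurkat (T cell) and human HeLa (cervical carcinoma) cell lines. Selected compounds were tested at one fixed concentration each.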

[2] = Growth inhibition of human HeLa cells at 25 uM after 72 hrs by MTT assay; type: cell-based; details: read-out: GI; in short: as §1

SMILES | IC50 (Plasmodium falciparum) [µM] | inhibition at 72 h, 25 µM [1] [%] | inhibition at 72 h, 25 µM [2] [%]
O=C1C(O)=C([C@H]2CC[C@H](c3ccc(Cl)cc3)CC2)C(=O)c2ccccc21 [ATOVAQUONE] | 0.001 | – | –
O=P(O)(O)CCc1cccc2c1B(O)OC2 | > 5 | 3 | 26
CC(=O)Nc1ccc(CCC(=O)O)c2c1COB2O | > 5 | – | –
COc1cc(CCC(=O)O)c2c(c1)COB2O | 3.48 | – | –
O=C1NC(=O)C(Cc2cccc3c2B(O)OC3)N1 (stereo not given) | > 5 | 14.1 | 67.7

Continued, in another order:

IC50 (Plasmodium falciparum) [µM] | SMILES | inhibition at 72 h, 25 µM [1] [%] | inhibition at 72 h, 25 µM [2] [%]
1.82 | O=C(O)C1CCc2ccc3c(c2C1)B(O)OC3 (stereo not given) | – | –
0.83 | O=C(O)C(F)Cc1cccc2c1B(O)OC2 (stereo not given) | – | –
0.061 | O=C(O)CCc1cc(F)cc2c1B(O)OC2 | – | –
1.33 | O=C(O)CCc1cc(Cl)cc2c1B(O)OC2 | – | –
1.45 | Cc1ccc(CCC(=O)O)c2c1COB2O | – | –
0.75 | O=C(O)CCc1c(Cl)ccc2c1B(O)OC2 | – | –
